Test results reported in ChEMBL document CHEMBL4270606, “Pyridine bioisosteres of potent GluN2B subunit containing NMDA receptor antagonists with benzo[7]annulene scaffold” (Eur J Med Chem, 2018).

Target: Glutamate NMDA receptor; GRIN1/GRIN2B (Homo sapiens, UniProt Q05586+Q13224)
Assay: Displacement of [3H]-ifenprodil from GluN1a/GluN2B (unknown origin) expressed in L(tk-) cell membranes after 120 mins by scintillation counting analysis

Sequence of Glutamate NMDA receptor; GRIN1/GRIN2B (Q13224 whole entry, other chains not shown): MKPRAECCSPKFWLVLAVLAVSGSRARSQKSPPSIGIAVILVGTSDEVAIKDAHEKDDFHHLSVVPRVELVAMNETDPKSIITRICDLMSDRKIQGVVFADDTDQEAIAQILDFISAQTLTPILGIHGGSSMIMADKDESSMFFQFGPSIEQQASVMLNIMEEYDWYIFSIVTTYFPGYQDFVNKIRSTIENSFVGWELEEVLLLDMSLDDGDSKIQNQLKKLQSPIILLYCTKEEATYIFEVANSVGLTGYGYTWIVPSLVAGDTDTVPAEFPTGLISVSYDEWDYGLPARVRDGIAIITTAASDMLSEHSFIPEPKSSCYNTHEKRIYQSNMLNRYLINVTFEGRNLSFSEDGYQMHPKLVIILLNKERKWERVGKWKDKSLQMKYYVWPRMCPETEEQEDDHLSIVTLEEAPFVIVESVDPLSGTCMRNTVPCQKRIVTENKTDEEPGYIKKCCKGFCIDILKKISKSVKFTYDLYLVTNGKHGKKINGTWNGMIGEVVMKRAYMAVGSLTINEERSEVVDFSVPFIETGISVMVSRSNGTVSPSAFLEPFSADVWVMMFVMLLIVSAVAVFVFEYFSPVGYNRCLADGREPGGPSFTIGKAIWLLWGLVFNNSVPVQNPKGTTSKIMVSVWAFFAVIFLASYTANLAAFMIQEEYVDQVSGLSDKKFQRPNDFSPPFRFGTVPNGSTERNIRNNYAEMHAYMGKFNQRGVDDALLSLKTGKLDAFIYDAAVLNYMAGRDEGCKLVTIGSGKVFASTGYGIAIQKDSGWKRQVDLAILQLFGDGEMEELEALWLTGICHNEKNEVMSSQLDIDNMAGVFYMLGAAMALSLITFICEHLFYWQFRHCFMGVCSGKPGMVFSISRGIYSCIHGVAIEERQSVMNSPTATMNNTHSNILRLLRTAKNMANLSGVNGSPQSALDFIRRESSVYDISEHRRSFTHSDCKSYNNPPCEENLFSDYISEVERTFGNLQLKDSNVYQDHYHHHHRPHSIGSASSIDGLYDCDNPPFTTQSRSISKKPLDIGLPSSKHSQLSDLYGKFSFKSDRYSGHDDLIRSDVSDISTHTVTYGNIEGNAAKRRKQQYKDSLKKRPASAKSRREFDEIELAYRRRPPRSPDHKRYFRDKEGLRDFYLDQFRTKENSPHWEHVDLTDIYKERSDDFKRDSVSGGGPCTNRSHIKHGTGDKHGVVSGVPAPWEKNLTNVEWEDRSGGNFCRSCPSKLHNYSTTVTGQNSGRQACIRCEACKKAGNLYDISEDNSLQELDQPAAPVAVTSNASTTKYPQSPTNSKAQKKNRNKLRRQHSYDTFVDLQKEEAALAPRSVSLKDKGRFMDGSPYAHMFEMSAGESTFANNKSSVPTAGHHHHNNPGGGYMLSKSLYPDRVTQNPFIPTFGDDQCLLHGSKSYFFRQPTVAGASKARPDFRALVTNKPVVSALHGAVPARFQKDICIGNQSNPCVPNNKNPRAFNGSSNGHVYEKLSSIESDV

| Ki | SMILES |
| --- | --- |
| 149 nM | c1ccc(CCCCNC2CCc3cccnc3CC2)cc1 (stereo not given) |
| 445 nM | CN(CCCc1ccccc1)C1CCc2cccnc2CC1 (stereo not given) |
| 302 nM | c1ccc(CCCNC2CCc3cccnc3CC2)cc1 (stereo not given) |
| 477 nM | CN(CCCCc1ccccc1)C1CCc2cccnc2CC1 (stereo not given) |

| SMILES | Ki |
| --- | --- |
| c1ccc(CNC2CCc3cccnc3CC2)cc1 (stereo not given) | > 1000 nM |

Species on record: Sus scrofa
Assay: Displacement of [3H]-(+)-MK-801 from PCP binding site of NMDA receptor in pig brain cortex membranes at 1 uM after 120 mins by solid scintillation counting relative to control
Format: cell membranes
Method in brief: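 Single 1 µM test concentration: inhibition (%) of 2 nM [3H]-(+)-MK-801 binding to pig brain cortex membranes (about 100 µg protein). Buffer was 5 mM TRIS/1 mM EDTA, pH 7.5, at rt. Nonspecific binding defined with 10 µM unlabeled (+)-MK-801. Bound radioactivity collected by filtration and counted by solid scintillation.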

| inhibition | SMILES |
| --- | --- |
| 8% | c1ccc(CCCCNC2CCc3cccnc3CC2)cc1 (stereo not given) |
| 0% | CN(CCCc1ccccc1)C1CCc2cccnc2CC1 (stereo not given) |
| 10% | c1ccc(CCCNC2CCc3cccnc3CC2)cc1 (stereo not given) |
| 5% | CN(CCCCc1ccccc1)C1CCc2cccnc2CC1 (stereo not given) |

| SMILES | inhibition |
| --- | --- |
| c1ccc(CNC2CCc3cccnc3CC2)cc1 (stereo not given) | 0% |

Target: not listed separately
Assay: Displacement of [3H]-(+)-MK-801 from PCP binding site of NMDA receptor in pig brain cortex membranes after 120 mins by solid scintillation counting
Format: cell membranes, Sus scrofa
Method in brief: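 Pig brain cortex membranes (about 100 µg protein) incubated with 2 nM [3H]-(+)-MK-801 and test compound at 10^-5 to 10^-9 mol/L (final) in 5 mM TRIS/1 mM EDTA, pH 7.5, at rt with shaking. Nonspecific binding defined with 10 µM unlabeled (+)-MK-801. Filtration, melted solid scintillator, [3H] counting. Duplicates. IC50 by non-linear regression, converted to Ki via Cheng-Prusoff (Kd 2.26 nM). Mean ± SEM of three experiments.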

| IC50 | SMILES |
| --- | --- |
| > 1000 nM | c1ccc(CCCCNC2CCc3cccnc3CC2)cc1 (stereo not given) |
| > 1000 nM | CN(CCCc1ccccc1)C1CCc2cccnc2CC1 (stereo not given) |
| > 1000 nM | c1ccc(CCCNC2CCc3cccnc3CC2)cc1 (stereo not given) |
| > 1000 nM | CN(CCCCc1ccccc1)C1CCc2cccnc2CC1 (stereo not given) |

| SMILES | IC50 |
| --- | --- |
| c1ccc(CNC2CCc3cccnc3CC2)cc1 (stereo not given) | > 1000 nM |

Target: Sigma non-opioid intracellular receptor 1 (Cavia porcellus, UniProt Q60492)
Sequence (Q60492 whole entry): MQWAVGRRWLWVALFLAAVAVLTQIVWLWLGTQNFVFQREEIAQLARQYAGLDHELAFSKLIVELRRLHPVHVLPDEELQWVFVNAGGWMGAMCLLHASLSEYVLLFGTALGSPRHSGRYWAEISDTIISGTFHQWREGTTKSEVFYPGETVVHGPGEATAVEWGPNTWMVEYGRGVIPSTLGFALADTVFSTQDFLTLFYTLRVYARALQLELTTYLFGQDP
Assay: Displacement of [3H]-(+)-pentazocine from sigma1 receptor in guinea pig brain cortex membrane after 120 mins by scintillation counting method
Format: cell membranes

| Ki | SMILES |
| --- | --- |
| 214 nM | c1ccc(CCCCNC2CCc3cccnc3CC2)cc1 (stereo not given) |
| 261 nM | CN(CCCc1ccccc1)C1CCc2cccnc2CC1 (stereo not given) |
| 992 nM | c1ccc(CCCNC2CCc3cccnc3CC2)cc1 (stereo not given) |
| 263 nM | CN(CCCCc1ccccc1)C1CCc2cccnc2CC1 (stereo not given) |

| SMILES | Ki |
| --- | --- |
| c1ccc(CNC2CCc3cccnc3CC2)cc1 (stereo not given) | 942 nM |

Target: T1, Sigma intracellular receptor 2 (Rattus norvegicus, UniProt Q5U3Y7)
T1 sequence (Q5U3Y7 whole entry): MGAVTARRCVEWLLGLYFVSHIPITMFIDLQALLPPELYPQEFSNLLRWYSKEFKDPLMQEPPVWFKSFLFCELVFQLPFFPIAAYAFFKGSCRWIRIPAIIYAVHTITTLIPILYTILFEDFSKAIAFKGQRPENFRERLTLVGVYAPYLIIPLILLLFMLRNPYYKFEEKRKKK
Assay: Displacement of [3H]-di-o-tolylguanidine from sigma2 receptor in rat liver membranes incubated for 120 mins by scintillation counting method
Format: cell membranes, Membrane

| Ki | SMILES |
| --- | --- |
| 68 nM | c1ccc(CCCCNC2CCc3cccnc3CC2)cc1 (stereo not given) |
| 68 nM | CN(CCCc1ccccc1)C1CCc2cccnc2CC1 (stereo not given) |
| 276 nM | c1ccc(CCCNC2CCc3cccnc3CC2)cc1 (stereo not given) |
| 115 nM | CN(CCCCc1ccccc1)C1CCc2cccnc2CC1 (stereo not given) |

| SMILES | Ki |
| --- | --- |
| c1ccc(CNC2CCc3cccnc3CC2)cc1 (stereo not given) | 490 nM |
